Screening results: PubChem, The Scripps Research Institute Molecular Screening Center
TAAR1 antagonist: antagonists of human TAAR1; Q96RJ0; AID 624466; inhibition, % at 3 µM; 360,000 tested, 1.5% active; CHO RD-HGA16 TAAR1, Fluo-8 calcium fluorescence, antagonist;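 active = inhibition above a per-plate cutoff, the mean inhibition of test compounds on that plate plus 3 SD, cut at about 49% in these data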;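 also: 0% = DMSO plus EC80 beta-PEA response and 100% = DMSO alone without agonist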
Target sequence (Q96RJ0 whole entry, looked up): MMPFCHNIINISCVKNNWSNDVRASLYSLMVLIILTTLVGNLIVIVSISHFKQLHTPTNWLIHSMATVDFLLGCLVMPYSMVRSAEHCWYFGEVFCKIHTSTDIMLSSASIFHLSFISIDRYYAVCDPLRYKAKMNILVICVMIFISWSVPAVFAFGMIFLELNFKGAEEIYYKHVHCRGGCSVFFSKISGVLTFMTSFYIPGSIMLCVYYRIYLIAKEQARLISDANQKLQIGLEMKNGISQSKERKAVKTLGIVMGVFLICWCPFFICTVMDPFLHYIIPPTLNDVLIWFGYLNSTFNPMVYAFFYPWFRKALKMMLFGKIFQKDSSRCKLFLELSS
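System: CHO RD-HGA16 cells bearing hTAAR1. Reagent: EC80 β-phenethylamine stimulus. Schedule: seeding 17-24 h prior, 75-min 37 °C, 30-min RT dye loading. Signal: Fluo-8 intracellular calcium dye fluorescence, real-time kinetic reads. Read-out: % inhibition from peak post-agonist over basal fluorescence ratio. Benchmarks: vehicle wells and EC80 agonist wells. Replicates: n of 1.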
TAAR1 ag: human TAAR1 agonism | Q96RJ0 | 360,000 tested, 0.99% active | AID 624467 | CHO RD-HGA16 TAAR1, Fluo-8 calcium fluorescence; vehicle wells 0%, saturating PEA agonist 100% | activation, % at 3 µM;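 active = activation above the mean activation of all test compounds in the run plus 3 SD, cut at about 38% in these data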
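System: CHO-derived RD-HGA16 cells with stable Gα16 and human TAAR1. Times: 17-24 h plating, Fluo-8 75 min 37 °C, 30 min RT. Measured by: calcium-sensitive Fluo-8 signal, excitation 470-495, emission 515-575 nm. Read-out basis: % activation relative to PEA EC100 response. Control set: DMSO and PEA EC100. Repeats: no replicates (n 1).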
OXTR ag: agonists of human oxytocin receptor; P30559; AID 2435; 320,000 tested, 0.32% active; CHO-OTR cells, Fluo-8 calcium fluorescence; normalized: DMSO 0%, oxytocin 100%; activation, % at 3 µM;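 active = activation above the mean of all tested compounds plus 3 SD, cutoff set per screening run, cut at about 20% in these data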;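 also: peak over basal fluorescence ratio from a 100 s FLIPR kinetic read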
OXTR potentiate: potentiators of human oxytocin receptor; P30559; CHO-OTR cells, Fluo-8 calcium fluorescence, potentiator mode; 0% = oxytocin EC15, 100% = EC100; activation, % at 3 µM; 320,000 tested, 0.061% active; AID 2445;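 active = activation above that plate's cutoff, the mean activation of tested compounds plus 3 SD, cut at about 6.6% in these data, passing the limit was not always enough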;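 also: 100% uses oxytocin at 75 nM as the full agonist control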
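System: human OTR in CHO cells / Also added: sub-maximal oxytocin, roughly EC15 / Control set: EC15 oxytocin low, 75 nM oxytocin high / Schedule: 6 min compound pre-incubation at room temperature, 100 s kinetic read / Compound: single-point 3.0 µM / Replication: singlicate / Technique: Fluo-8 calcium dye fluorescence / Read-out basis: % activation of max/min ratio relative to oxytocin controls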
V1aR counter: activates human V1a receptor in oxytocin agonist counter-screen | P37288 | CHO-V1R cells, Fluo-8 calcium fluorescence, agonist mode; 0% DMSO, 100% 3 nM vasopressin | activation, % at 3 µM | 320,000 tested, 0.25% active | AID 2797;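 active = activation above the mean activation of all tested compounds plus 3 SD, per screening run, cut at about 20% in these data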;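 also: signal is peak over basal fluorescence ratio across a 100 second FLIPR read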
TAAR1 ag confirm: confirmation of human TAAR1 agonists; activation, % at 3 µM; CHO RD-HGA16 TAAR1, Fluo-8 calcium fluorescence; scaled: DMSO 0%, maximal phenethylamine 100%; 2,400 tested, 82% active; shares compounds with TAAR1 ag; AID 651783;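 active = activation above a cutoff set at the run's mean compound activation plus 3 SD, cut at about 39% in these data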
Ga16 ag counter: nonselective agonist in parental cells, TAAR1 agonist counter-screen; activation, % at 3 µM; CHO-Ga16 parental, Fluo-8 calcium fluorescence; normalized to maximal ATP response, DMSO zero; shares compounds with TAAR1 ag; 2,400 tested, 50% active;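 active = activation above the run cutoff, the mean activation over all tested wells plus 3 SD, cut at about 12% in these data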;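 also: 0% = DMSO wells and 100% = maximal ATP response on the peak over basal ratio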
TAAR1 desensitize: TAAR1 response desensitization, agonist counter-screen | AID 651951 | 2,400 tested, 46% active | CHO RD-HGA16 hTAAR1, Fluo-8 calcium, beta-PEA response inhibition | inhibition, % at 3 µM | shares compounds with TAAR1 ag;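 active = inhibition above the run cutoff, the mean inhibition of all test compounds plus 3 SD, cut at about 49% in these data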;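 also: beta-PEA stimulus applied at its EC80; loss of beta-PEA calcium signal after compound pretreatment read as receptor desensitization; 0% = DMSO with beta-PEA at EC80 and 100% = DMSO alone without agonist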
Ga16 antag count: nonselective Ga16 antagonism, counter-screen; shares compounds with TAAR1 ag; CHO-Ga16 ATP-induced calcium, Fluo-8 fluorescence; inhibition, % at 3 µM; 2,400 tested, 39% active; AID 651952;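 active = inhibition above the plate's mean compound inhibition plus 3 SD, computed per plate, cut at about 22% in these data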;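 also: 0% = EC80 ATP with DMSO and 100% = DMSO wells without ATP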
An asterisk follows results filed as active. Shown are actives, neighbours in structure and some others; about 2.3% of the full set was active somewhere.

`O=C1CCN(CCc2ccccc2)CCN1CCO` gave TAAR1 antagonist -3, TAAR1 ag 7, OXTR ag -1, OXTR potentiate -9 and V1aR counter 0.
Screening CCCOc1ccc(OCCOCCN2CCc3ccccc3C2)cc1 returned TAAR1 antagonist 43, TAAR1 ag 102*, OXTR ag 2, OXTR potentiate -3, V1aR counter 1, TAAR1 ag confirm 77*, Ga16 ag counter 1, TAAR1 desensitize 64* and Ga16 antag count 2.
S=C(NCCc1ccccc1)Nc1c(Cl)cccc1Cl was read as TAAR1 antagonist 36, TAAR1 ag 68*, OXTR ag -2, OXTR potentiate 0, V1aR counter 4, TAAR1 ag confirm 78*, Ga16 ag counter 0, TAAR1 desensitize 80* and Ga16 antag count 9.
Screening COc1cc(C)ccc1OCc1cc(C(=O)N2CCN(C3CCCCC3)CC2)no1 returned TAAR1 antagonist -25, TAAR1 ag 0, OXTR ag 1, OXTR potentiate -3 and V1aR counter 2.
`Cc1ccc(NC(=O)N2CCCC(c3ccccc3)C2)cc1` (centres undefined) gave TAAR1 antagonist 21, TAAR1 ag 49*, OXTR ag -2, OXTR potentiate -2, V1aR counter 0, TAAR1 ag confirm 58*, Ga16 ag counter -1, TAAR1 desensitize 33 and Ga16 antag count 3.
Screening COc1cc(NC(=S)N2CCc3ccccc3C2)cc(OC)c1 returned TAAR1 antagonist 7, TAAR1 ag 49*, OXTR ag -1, OXTR potentiate -8, V1aR counter 2, TAAR1 ag confirm 62*, Ga16 ag counter 1, TAAR1 desensitize 22 and Ga16 antag count 9.
Screening O=S(=O)(/C=C/c1ccccc1)N1CCN(c2nc(-c3cccnc3)nc3ccccc23)CC1 returned TAAR1 antagonist 10, TAAR1 ag 4, OXTR ag 1, OXTR potentiate -10 and V1aR counter 4.
`O=C(O)/C=C/C(=O)NCCc1ccccc1` gave TAAR1 antagonist 80*, TAAR1 ag 118*, OXTR ag 1, OXTR potentiate -2, V1aR counter 1, TAAR1 ag confirm 105*, Ga16 ag counter 1, TAAR1 desensitize 98* and Ga16 antag count 6.
Screening CO/N=C/NC(=O)c1c(OC)ccnc1Oc1ccc(F)cc1 returned TAAR1 antagonist -18, TAAR1 ag 3, OXTR ag 0, OXTR potentiate 4 and V1aR counter 0.
Screening CCCCCCc1cc2cc(-c3nnc(-c4ccccc4O)o3)c(=O)oc2cc1O returned TAAR1 antagonist 43, TAAR1 ag 48*, OXTR ag 11, OXTR potentiate -4, V1aR counter 7, TAAR1 ag confirm 48*, Ga16 ag counter 46*, TAAR1 desensitize 59* and Ga16 antag count 60*.
Screening COc1cc(C(=O)CCN2CCC(c3ccccc3)C2)cc(OC)c1OC (centres undefined) returned TAAR1 antagonist 86*, TAAR1 ag 92*, OXTR ag 1, OXTR potentiate 1, V1aR counter 0, TAAR1 ag confirm 105*, Ga16 ag counter 0, TAAR1 desensitize 96* and Ga16 antag count 5.
For O=C(CC1CCCC1)N[C@H](C(=O)N1CCC[C@H]1C(=O)NCCc1ccccc1Cl)c1ccccc1 the results were TAAR1 antagonist 53*, TAAR1 ag 55*, TAAR1 ag confirm 86*, Ga16 ag counter 7, TAAR1 desensitize 79* and Ga16 antag count 11.
Screening CC(Oc1ccc(C(=O)c2ccccc2)cc1)C(=O)Nc1ccc(S(N)(=O)=O)cc1 (centres undefined) returned TAAR1 antagonist 29, TAAR1 ag 74*, OXTR ag 33*, OXTR potentiate -11, V1aR counter 22*, TAAR1 ag confirm 61*, Ga16 ag counter 31*, TAAR1 desensitize 47 and Ga16 antag count 36*.
Screening Cc1nn(C)c(Cl)c1CN1CCC(CO)(CCOc2ccccc2)CC1 returned TAAR1 antagonist -17, TAAR1 ag 2, OXTR ag 3, OXTR potentiate 4 and V1aR counter 4.
`O=[N+]([O-])c1cc(S(=O)(=O)NCc2ccco2)ccc1NN=Cc1ccccn1` gave TAAR1 antagonist 3 and TAAR1 ag 1.
`Cc1ccccc1-c1nc(CS(=O)(=O)CC(=O)NCCc2ccccc2)c(C)o1` gave TAAR1 antagonist 24, TAAR1 ag 72*, OXTR ag 4, OXTR potentiate -12, V1aR counter 4, TAAR1 ag confirm 76*, Ga16 ag counter 4, TAAR1 desensitize 63* and Ga16 antag count 16.
O=C(CN1C(=O)NC2(CCc3ccccc32)C1=O)c1ccc(Br)s1 (centres undefined) was read as TAAR1 antagonist 8, TAAR1 ag 1, OXTR ag 5, OXTR potentiate -8 and V1aR counter 5.
`O=C(CN1C(=O)S/C(=C\C=C\c2ccccc2)C1=O)Nc1ccccc1C(=O)O` gave TAAR1 antagonist -19, TAAR1 ag -2, OXTR ag 0, OXTR potentiate -5 and V1aR counter 0.
For COc1ccc(OCCNC(=O)CCCO)cc1 the results were TAAR1 antagonist -29, TAAR1 ag 3, OXTR ag 0, OXTR potentiate -2 and V1aR counter 0.
`COc1ccc(OCC(=O)NNC(=S)NC(=O)C2CC2)cc1` gave TAAR1 antagonist -5 and TAAR1 ag 2.
